Screening data deposited in PubChem BioAssay by several laboratories.
STAT1 inh – reduces IFN-gamma driven STAT1 reporter signal. NIH 3T3 STAT1-luciferase reporter, luminescence. inhibition, % at 5.5 µM. 0.35% of 200,000 active. AID 920;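 active means inhibition above a set limit, the mean inhibition across all tested compounds plus 3 SD, cut at about 34% in these data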;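 further: 0% = IFN-gamma with DMSO and 100% = IFN-gamma with 300 µM nifuroxazide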
APP 5'UTR act – APP 5'UTR luciferase reporter activation | SH-SY5Y APP 5'UTR luciferase reporter, luminescence; zero percent = DMSO vehicle wells | activation, % at 2 µM | 1% of 190,000 active | AID 1276;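 active means activation above a set limit, based on mean plus 3 SD of controls, cut at about 140% in these data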
NF-kB neuron act – raises NF-kB expression in human neuronal cells. NF-kB reporter expression; stronger effect = higher value. fold change at 12.5 µM. 1.6% of 190,000 active; in the data active means fold change above about 3.3
STAT3 activator – STAT3 signaling activation; AID 871; U3A cells, IL-6 STAT3-luciferase reporter, luminescence; 100% = signal with IL-6 EC80 alone; activation (% of control), % at 5.6 µM; 0.91% of 190,000 active;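 active means activation above the screen-wide mean of compound activation plus 3 SD, cut at about 130% in these data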;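 further: 0% = background luminescence of wells with medium and substrate only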
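Material: STAT3-luciferase reporter U3A cells; Probe or stimulus: IL-6 (33 ng/mL); Incubation: compound pre-incubation 1 h before IL-6, then 6 h stimulation at 37 °C; Technique: luminescence from STAT3-driven luciferase reporter; Evaluation: % activation versus median of IL-6-stimulated wells; Controls: IL-6-only high control.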
STAT3 inh – reduces IL-6 driven STAT3 reporter signal; U3A cells, IL-6 STAT3-luciferase reporter, luminescence; host cell line lacks STAT1; inhibition, % at 5.5 µM; 0.89% of 190,000 active; AID 862;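 active means inhibition above the mean inhibition across all screened compounds plus 3 SD, cut at about 44% in these data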;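 further: 0% = DMSO only wells and 100% = 100 µM nifuroxazide control wells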
STAT1 act – increases IFN-gamma driven STAT1 reporter signal; AID 932; NIH 3T3 STAT1-luciferase reporter, luminescence; 100% = IFN-gamma alone, no compound; 2.6% of 200,000 active; activation (% of control), % at 5.5 µM;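 active means activation above the screen-wide mean activation plus 3 SD, cut at about 130% in these data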;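 further: raw ratio to IFN-gamma control signal so 100% means no change and 0% no light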
Active calls of the source: *. An excerpt weighted towards active compounds, which were near 5.1% of everything screened.

For CC(=O)c1ccc(-c2nc3ccccc3n2C)o1 the results were STAT1 inh -32, APP 5'UTR act 40, NF-kB neuron act 2.2, STAT3 activator 90, STAT3 inh 15 and STAT1 act 130*.
For N#Cc1ccc(-c2csc(NC(=O)c3ccc(S(=O)(=O)N4CCc5ccccc5C4)cc3)n2)cc1 the results were STAT1 inh 7, APP 5'UTR act -8, NF-kB neuron act 1.2, STAT3 activator 100, STAT3 inh 3 and STAT1 act 94.
`CC(C(=O)Nc1ccc2c(c1)OCO2)N(c1ccc(Cl)cc1)S(C)(=O)=O` (stereo unspecified) gave STAT1 inh -4, APP 5'UTR act 8, NF-kB neuron act 1, STAT3 activator 106, STAT3 inh -3 and STAT1 act 102.
For O=C(Oc1ccccc1)c1cc2ccccc2o1 the results were STAT1 inh 2, APP 5'UTR act -4, NF-kB neuron act 0.92, STAT3 activator 103, STAT3 inh 2 and STAT1 act 98.
`Cc1cccc(Oc2ccc(NC(=O)c3ccccc3C(=O)O)cc2)c1C` gave STAT1 inh 8, APP 5'UTR act 6, NF-kB neuron act 0.91, STAT3 activator 100, STAT3 inh 0 and STAT1 act 93.
`O=C(Nc1cccc([N+](=O)[O-])c1)c1[nH]ncc1Cl` gave STAT1 inh -38, APP 5'UTR act 112, NF-kB neuron act 2.6, STAT3 activator 89, STAT3 inh 16 and STAT1 act 134*.
O=C(NCc1ccco1)c1cc(-c2ccccc2)on1 was read as STAT1 inh -34, APP 5'UTR act 68, NF-kB neuron act 4.5*, STAT3 activator 103, STAT3 inh -1 and STAT1 act 131*.
For COc1ccccc1C(=O)NNC(=O)c1sccc1-n1cccc1 the results were STAT1 inh -4, APP 5'UTR act -19, NF-kB neuron act 0.98, STAT3 activator 114, STAT3 inh -16 and STAT1 act 103.
For O=c1oc(-c2cc3ccccc3o2)nc2sc3c(c12)CCCC3 the results were STAT1 inh -14, APP 5'UTR act 226*, NF-kB neuron act 1.2, STAT3 activator 99, STAT3 inh 2 and STAT1 act 112.
`CCc1ccc(C(=O)Nc2ccc(OC)c(S(=O)(=O)N3CCOCC3)c2)cc1` gave STAT1 inh 13, APP 5'UTR act 10, NF-kB neuron act 0.85, STAT3 activator 87, STAT3 inh 16 and STAT1 act 88.
`Cc1c(Cl)cccc1NC(CC(=O)c1ccccc1)C(=O)OCC(=O)c1cccs1` (stereo unspecified) gave STAT1 inh 2, APP 5'UTR act 9, NF-kB neuron act 1, STAT3 activator 121, STAT3 inh -23 and STAT1 act 98.
`COCCN(Cc1cc2cc(C)c(C)cc2nc1Cl)C(=O)N1CCOCC1` gave STAT1 inh 6, APP 5'UTR act -10, NF-kB neuron act 1, STAT3 activator 94, STAT3 inh 10 and STAT1 act 94.
COc1ccccc1NC(=O)Nc1nnc(C(C)C)s1 was read as STAT1 inh -44, APP 5'UTR act 43, NF-kB neuron act 1.7, STAT3 activator 107, STAT3 inh -5 and STAT1 act 140*.
`O=C(NCCc1ccc(F)cc1)Nc1ccc2c(c1)OCO2` gave STAT1 inh -38, APP 5'UTR act 48, NF-kB neuron act 2.2, STAT3 activator 106, STAT3 inh 6 and STAT1 act 134*.
For O=C(O)C(=O)Cc1c[nH]c2ccccc12 the results were STAT1 inh 10, APP 5'UTR act 3, NF-kB neuron act 1.2, STAT3 activator 133*, STAT3 inh -23 and STAT1 act 91.
Screening COc1cccc(C(=O)/C=C2\Sc3ccccc3N2C)c1 returned STAT1 inh -59, APP 5'UTR act 214*, NF-kB neuron act 1, STAT3 activator 96, STAT3 inh 9 and STAT1 act 150*.
Screening CCc1c(C)nc2cc(-c3ccc(OC)cc3)[nH]n2c1=O returned STAT1 inh -33, APP 5'UTR act 112, NF-kB neuron act 2.3, STAT3 activator 107, STAT3 inh -2 and STAT1 act 130*.
For Cc1ccc(-n2ncc3c(SCc4ccccn4)ncnc32)c(C)c1 the results were STAT1 inh -42, APP 5'UTR act 2, NF-kB neuron act 2.4, STAT3 activator 95, STAT3 inh 16 and STAT1 act 137*.
